The values that follow come from PubChem BioAssay AID493160 (Sanford-Burnham Center for Chemical Genomics, 2011).

One may read the inhibition as the relative decrease from the control value, in per cent.

The whole screen tested about 340,000 compounds, of which about 540 (0.16%) were called active. The list comes from a sample in which actives are over-represented; it also holds similar structures and randomly drawn compounds. Values without a mark were called inactive.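 How the source made its calls: active means inhibition above about 35% when tested at 20 µM (limit read from the data); inactive means the rest.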

The target in the test is Hexokinase HKDC1 (Homo sapiens) (UniProt Q2TB90). In words: HKDC1 hexokinase inhibitors, primary screen, biochemical, fluorescence, uHTS (AID 493160).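 Further: plate controls were DMSO wells with enzyme for no effect and DMSO wells lacking enzyme for full effect.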 To be noted: recombinant HKDC1, G6PDH/diaphorase resazurin coupled fluorescence; at 20 µM; stronger effect = higher value. In short, it runs like this: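 Test system: recombinant HKDC1 (HK5) hexokinase enzyme, produced in-house; Amount: enzyme 5 µg/mL final; Buffer or medium: Tris pH 8.0 buffer with MgCl2, Tween-20, BSA, BME; Reagent: glucose and ATP substrates; Doses: 20 µM test compound, 1% DMSO; Incubation: 90 min reaction incubation at room temperature, dark; Detection: resorufin fluorescence at 613 nm.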
Chain of Hexokinase HKDC1 (Homo sapiens) (Q2TB90 whole entry, looked up): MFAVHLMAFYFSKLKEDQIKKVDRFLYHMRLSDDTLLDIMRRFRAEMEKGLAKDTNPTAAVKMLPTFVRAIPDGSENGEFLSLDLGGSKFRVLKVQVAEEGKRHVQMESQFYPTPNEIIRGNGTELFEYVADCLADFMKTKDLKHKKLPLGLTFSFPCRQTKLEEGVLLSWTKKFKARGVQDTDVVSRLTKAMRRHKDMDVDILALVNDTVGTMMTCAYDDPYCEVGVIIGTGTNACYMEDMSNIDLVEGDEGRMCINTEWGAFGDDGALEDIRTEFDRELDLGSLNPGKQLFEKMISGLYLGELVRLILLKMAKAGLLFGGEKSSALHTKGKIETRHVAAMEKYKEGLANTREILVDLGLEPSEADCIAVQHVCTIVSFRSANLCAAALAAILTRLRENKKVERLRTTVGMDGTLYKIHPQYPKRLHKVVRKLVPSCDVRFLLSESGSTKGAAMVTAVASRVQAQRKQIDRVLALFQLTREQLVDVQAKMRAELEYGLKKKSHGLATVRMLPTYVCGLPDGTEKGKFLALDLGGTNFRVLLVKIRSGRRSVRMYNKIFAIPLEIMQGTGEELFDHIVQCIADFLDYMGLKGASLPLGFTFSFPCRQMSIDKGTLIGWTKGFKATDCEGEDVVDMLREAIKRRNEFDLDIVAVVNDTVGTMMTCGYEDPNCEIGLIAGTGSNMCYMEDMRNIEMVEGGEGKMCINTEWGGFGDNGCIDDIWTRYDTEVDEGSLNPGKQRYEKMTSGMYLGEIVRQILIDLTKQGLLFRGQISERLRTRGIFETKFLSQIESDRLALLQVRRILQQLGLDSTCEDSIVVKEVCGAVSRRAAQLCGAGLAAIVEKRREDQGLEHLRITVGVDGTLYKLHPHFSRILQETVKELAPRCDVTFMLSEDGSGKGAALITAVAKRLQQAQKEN
For orientation: The colour change of resazurin is a common sign of viable cells or microbes.
Regarding `COCCN(C(=O)CSCc1ccc(C)cc1)c1c(N)n(CC(C)C)c(=O)[nH]c1=O`, the inhibition was -4.58%.
For `O=C(Nc1cc(S(=O)(=O)N2CCOCC2)ccc1Cl)c1cc(=O)c2ccccc2o1` the value was 12.4%; for `COc1ccc(C(=O)Nc2cc(S(=O)(=O)N3CCCC3)ccc2Cl)cc1`, 1.91%.
For `O=C(Cc1ccc(NC(=O)C2CCCN(C(=O)C3CCCCC3)C2)cc1)Nc1cccc(C(=O)N2CCCCC2)c1` (stereo not drawn) the value was -3.33%; for `C=CCCN(Cc1ccccc1)S(=O)(=O)c1ccccc1Br`, 2.98%.
As for `O=C(CNC(=O)c1cc(=O)[nH]c2ccccc12)Nc1ccc(F)c(F)c1`, the inhibition is -8.3%.
Regarding `CC(C)(C)Nc1c(N)c(=O)oc2ccccc12`, the inhibition was 44.6% (active).
`CCS(=O)(=O)N1Cc2ccccc2CC1C(=O)Nc1ccc(OC)cc1OC` (stereo not drawn): the inhibition was -2.83%.
The result for `O=C(NCC1CCCO1)c1ccc(S(=O)(=O)Nc2ccc(F)cc2)cc1` (stereo not drawn) reads 0.46%.
`O=C1C(Cl)=C(Oc2ccccc2)C(=O)c2ccccc21`: the inhibition is 65.2% (active).
Take `COc1ccc(O)c(C(=O)c2cnc3onc(C(C)C)c3c2)c1`: the inhibition was -4.62%.
As to `CC1(C)CC(=O)C=C(c2ccc3ncccc3c2)C1`, the inhibition was 11.6%.
Regarding `COc1ccc(N(CC(=O)N/N=C/c2cccs2)S(=O)(=O)c2ccc(OC)c(OC)c2)cc1`, the inhibition is -10.3%.
As for `O=Cc1cn(-c2ccccc2)nc1-c1ccccn1`, the inhibition is -7.78%.
The result for `C=CCN(Cc1nc(-c2cc(OC)c3c(c2)OCO3)oc1C)C1CCS(=O)(=O)C1` (stereo not drawn) reads -3.24%; that for `N/C(=N\c1nc2ccccc2o1)NC(=O)C(Cc1ccccc1)N1C(=O)c2ccccc2C1=O` (stereo not drawn), -5.13%.
As for `CC(C)N(Cc1nnc(-c2ccccc2Br)o1)C(=O)c1cc(Cl)nc2ccccc12`, the inhibition is 0.82%.
In the case of `CCn1c(SCC(=O)Nc2cc(C)ccc2C)nnc1-c1cnccn1`, the inhibition was 2.21%.
In the case of `CCn1cc(C(=O)N2CCN(Cc3ccc4c(c3)OCO4)CC2)c2cc(OC)c(OC)cc2c1=O`, the inhibition was -2.84%.
As for `Cc1nnnn1/C(=C\c1ccccc1)C(=O)OCC(=O)N1CC2(C)CC1CC(C)(C)C2` (stereo not drawn), the inhibition is -1.75%.
Take `CC(=O)Nc1ccc(S(=O)(=O)N(CCc2ccccc2)CC(=O)N/N=C/c2ccc(C(=O)O)cc2)cc1`: the inhibition was -2.7%.
As to `COc1ccc(NC(=O)CCC(=O)Nc2cc(OC)c(NC(=O)c3ccco3)cc2OC)c(OC)c1`, the inhibition is 1.97%.
Turning to `COc1ccc(C(C)C)cc1S(=O)(=O)Nc1ncn[nH]1`, the inhibition is -3.49%.
Consider `CCC1SC2=NCCN2C1(O)c1ccc(Cl)cc1` (stereo not drawn), for which the inhibition is 10.4%.
With `O=c1oc2ccccc2c(=O)c2ccccc12`, the inhibition was -8.91%.
For the molecule `CCc1[nH]nc(C(=O)N2CCCC(CNS(=O)(=O)c3cccs3)C2)c1C` (stereo not drawn), the inhibition was -4.96%.
Turning to `C=C(C)c1cccc(C(C)(C)NC(=O)NCCN(CC)CC)c1`, the inhibition was 13%.
The result for `CCCc1nc2oc3c(OCC)ncnc3c2c2c1COC(C)(C)C2` reads 37.7% (active); that for `Cc1ccc(CNC(=O)CCS(=O)(=O)c2ccc3c(c2)CC(C)N3C(=O)C2CC2)o1` (stereo not drawn), -0.82%.
The result for `Cn1nc(C(F)(F)F)cc1-c1ccc(/C=C(\C#N)C(=O)c2cccc(C(F)(F)F)c2)s1` reads 13.8%; that for `CCN(Cc1ccccc1)S(=O)(=O)c1cc2c3c(c1)CCN3C(=O)CC2`, 4.66%.
The result for `O=C(/C=C/c1cccc(C(F)(F)F)c1)N1CCN(c2ccccn2)CC1` reads 3.47%; that for `CCOC(=O)c1ccc2c(c1)nc(SCC(=O)NC(C)C)n2CC`, -4.33%; that for `O=C1N[C@@H](Cc2ccccc2)C(=O)N2[C@H]1C[C@]1(Br)c3ccccc3N(S(=O)(=O)c3ccccc3)[C@H]21`, 8.21%.
With `CC(=O)N1CSCC1C(=O)O` (stereo not drawn), the inhibition was -1.3%.
`COC(=O)[C@H](Cc1ccccc1)NC(=O)Nc1ccc(S(N)(=O)=O)cc1`: the inhibition was 1.79%.
As for `Cc1ccc(CN2CCNC(=O)C2CC(=O)NCc2csc(C(C)C)n2)cc1` (stereo not drawn), the inhibition is -3.03%.
As for `CCOC(=O)c1ccccc1NC(=O)COC(=O)C(Cc1c[nH]c2ccccc12)NC(C)=O` (stereo not drawn), the inhibition is 0.25%.
The result for `O=C(c1cccnc1)N(c1cc2sc(=O)oc2c2ccccc12)S(=O)(=O)c1ccccc1` reads 38.2% (active); that for `CC1Cc2ccccc2N1S(=O)(=O)c1cccc(C(=O)OCC(=O)N2CCOCC2)c1` (stereo not drawn), -4.82%.
For the molecule `C=CCn1c(CCNC(=O)c2ccccc2F)nnc1SCC(=O)Nc1ccc(OC)cc1`, the inhibition is -6.44%.
For `Cc1cc(C)n2nc(C(=O)OCC(=O)N(C)CC(=O)Nc3ccc(F)cc3)nc2n1` the value was -5.6%; for `CCn1cc(C(=O)NCc2ccc3c(c2)OCO3)c2cc(OC)c(OC)cc2c1=O`, 37.8% (active).
The result for `COc1cc(OC)c(C(=O)NCc2ccc3c(c2)OCO3)cc1OC` reads -0.69%; that for `COc1ccc(OCCCC(=O)Oc2ccc(OC)cc2)cc1`, -15%.
Consider `OC(COCc1ccco1)CN1CCN(c2ccccc2)CC1` (stereo not drawn), for which the inhibition was -10.6%.
Regarding `Cc1ccnc(SCC(=O)Nc2cccc(S(=O)(=O)N3CCOCC3)c2)n1`, the inhibition is 0.74%.
With `CCOC(=O)c1ccc(NC(=O)c2nc[nH]c2C(=O)N[C@@H](CCCCNC(=O)OC(C)(C)C)C(=O)OC(C)(C)C)cc1`, the inhibition was 3.03%.
For `Cc1cc(Cl)ccc1C(=O)C1CCCN(C(=O)CCN2CCCO2)C1` (stereo not drawn) the value was -7.55%; for `COc1ccc(Nc2ncc(C(=O)N3CCN(c4ccccc4OC)CC3)c3ccccc23)cc1`, 3.14%.
Regarding `COc1nnc(-c2ccc(C)c(S(=O)(=O)N(C)C)c2)c2ccccc12`, the inhibition is -2.23%.
For `Fc1ccccc1OCCSc1nc2ccccc2o1`, the inhibition was 7.74%.
Take `COc1ccc(C(CCN(Cc2ccc(OC)c(OC)c2)C(=O)CCl)c2ccccc2)cc1` (stereo not drawn): the inhibition is 35.4% (active).
In the case of `S=C(Nc1cccc(Br)c1)N1CCn2cccc2C1c1cccnc1` (stereo not drawn), the inhibition was 4.07%.
For `CCOC(=O)C1=C(c2ccc(OC)cc2)C(=O)c2ccccc2C1=O`, the inhibition is 81.4% (active).
For the molecule `Cc1ccc(C(C)(C)C)c(OCCCCN2CCCC2)c1`, the inhibition is -1.47%.
For the molecule `COc1ccc(CCNc2nc3ccc(C)cc3n3cnnc23)cc1OC`, the inhibition is 8.2%.
Regarding `CCC(C)CN1CCC(CO)(Cc2ccccc2Cl)CC1` (stereo not drawn), the inhibition is -10.2%.
